ChEMBL document CHEMBL1667831, “Synthesis and biological evaluation of 2-aminoimidazole/carbamate hybrid anti-biofilm and anti-microbial agents” (Bioorg Med Chem Lett, 2011)

Legend:
Staphylococcus aureus [1] = test: Antibacterial activity against Staphylococcus aureus ATCC 29213; format: functional
How it was run: (§1)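 MIC, the minimum inhibitory concentration, measured against planktonic bacteria.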

Staphylococcus aureus [2] = test: Antibiofilm activity against methicillin-resistant Staphylococcus aureus; format: functional, organism-based
How it was run: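 Biofilm inhibition dose-response study. Biofilm formation is quantified with a crystal violet reporter assay. IC50 is the concentration that inhibits 50% of biofilm formation.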

Acinetobacter baumannii [3] = test: Antibacterial activity against multi-drug resistant Acinetobacter baumannii ATCC BAA-1605; format: functional; how it was run: as §1
Pseudomonas aeruginosa [4] = test: Antibiofilm activity against Pseudomonas aeruginosa PA14; format: functional, organism-based
How it was run: (§2)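 Crystal violet reporter assay of biofilm formation, run as a dose-response. IC50 is the concentration inhibiting 50% of biofilm formation. Highest concentration tested 200 µM.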

[5] = Cytotoxicity against sheep RBC assessed hemolysis; format: cell-based, Ovis aries, Erythrocyte; settings: sheep red blood cells, read-out: HD50 (the source's name)
How it was run: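 Red blood cell hemolysis assay using defibrinated sheep blood. HD50 is the concentration at which 50% hemolysis is observed.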

Acinetobacter baumannii [6] = test: Antibiofilm activity against Acinetobacter baumannii ATCC 19606; format: functional, organism-based; settings: ATCC 19606 = CIP 70.34 = JCM 6841; how it was run: as §2
Acinetobacter baumannii [7] = test: Antibacterial activity against Acinetobacter baumannii ATCC 19606; format: functional; settings: ATCC 19606 = CIP 70.34 = JCM 6841; how it was run: as §1
Pseudomonas aeruginosa [8] = test: Antibacterial activity against Pseudomonas aeruginosa PA14; format: functional
Staphylococcus aureus [9] = test: Antibacterial activity against methicillin-resistant Staphylococcus aureus; format: functional; how it was run: as §1
Acinetobacter baumannii [10] = test: Antibiofilm activity against Acinetobacter baumannii ATCC 19606 assessed as biofilm dispersal; format: functional, organism-based; settings: ATCC 19606 = CIP 70.34 = JCM 6841
How it was run: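 Dispersal of pre-formed A. baumannii biofilms, run as a dose-response. EC50 values are reported for dispersal.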

Staphylococcus aureus [11] = test: Antibiofilm activity against Staphylococcus aureus ATCC 29213 assessed as biofilm dispersal; format: functional, organism-based
How it was run: (§3)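 Dispersal of pre-formed biofilms, tested in dose-response. The value reported is EC50.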

Staphylococcus aureus [12] = test: Antibiofilm activity against methicillin-resistant Staphylococcus aureus assessed as biofilm dispersal; format: functional, organism-based; how it was run: as §3

SMILES	MIC (Staphylococcus aureus [1]) [µg/mL]	IC50 (Staphylococcus aureus [2]) [µM]	MIC (Acinetobacter baumannii [3]) [µg/mL]	IC50 (Pseudomonas aeruginosa [4]) [µM]	HC50 [5] [µM]	IC50 (Acinetobacter baumannii [6]) [µM]	MIC (Acinetobacter baumannii [7]) [µg/mL]	MIC (Pseudomonas aeruginosa [8]) [µg/mL]	MIC (Staphylococcus aureus [9]) [µg/mL]	EC50 (Acinetobacter baumannii [10]) [µM]	EC50 (Staphylococcus aureus [11]) [µM]	EC50 (Staphylococcus aureus [12]) [µM]
CC(C)[C@@H]1CC[C@@H](C)C[C@H]1OC(=O)NCCn1cc(CCCCCc2c[nH]c(N)n2)nn1.Cl	16	29.9	128	58.7	474	94.9	64	> 128	64			
CC(C)[C@@H]1CC[C@@H](C)C[C@H]1OC(=O)NCCCCCCCc1c[nH]c(N)n1.Cl	8		8		474	16.7	8	64	8	68.3	38.8	53.5
CC(C)[C@@H]1CC[C@@H](C)C[C@H]1OC(=O)NCCCCCc1c[nH]c(N)n1.Cl	32		32	18	464	19.2	32	32	32			
CC(C)[C@@H]1CC[C@@H](C)C[C@H]1OC(=O)NCCCn1cc(CCCCCc2c[nH]c(N)n2)nn1.Cl	16	20.5	64	40.3	318		64	64	16			
CC(C)[C@@H]1CC[C@@H](C)C[C@H]1OC(=O)N(CCCCCCc1cn(CCCCCCc2c[nH]c(N)n2)nn1)CCc1ccccn1.Cl	4		> 128	> 200	46	18.4	32	> 128	4			
CC(C)[C@@H]1CC[C@@H](C)C[C@H]1OC(=O)NCCCCCCc1c[nH]c(N)n1.Cl	8		16	18	229		16	64	8			
CC(=O)NCCCCCCc1cn(CCCCCc2c[nH]c(N)n2)nn1.Cl	> 128	> 200	> 128	> 200	> 800	> 200	> 128	> 128	> 128			
CC(C)[C@@H]1CC[C@@H](C)C[C@H]1OC(=O)N(CCCCCCc1cn(CCCCCc2c[nH]c(N)n2)nn1)CCc1ccccn1.Cl	4		16	> 200	93.8	19.2	16	> 128	8	37.5	> 200	> 200
CC(C)[C@@H]1CC[C@@H](C)C[C@H]1OC(=O)N(CCCCCCc1cn(CCCCCCCc2c[nH]c(N)n2)nn1)CCc1ccccn1.Cl	4		> 128	> 200	42.7	16.7	> 128	> 128	4	20.6	32.5	38.1
